Experimental data reported in ChEMBL document CHEMBL3526146, “In vitro and in vivo metabolism and pharmacokinetics of BMS-562086, a potent and orally bioavailable corticotropin-releasing factor-1 receptor antagonist” (Drug Metab Dispos, 2012).

What was measured:
[1] = Detection of compound level in beagle dog hepatocytes treated with 25 uM of BMS-562086 after 3 hrs by LC-MS/MS analysis; format: ADME, cell-based, Canis lupus familiaris, Hepatocyte
Method in brief: (§1)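 Mouse, rat, dog, monkey and human hepatocytes (trypan blue viability checked) at 1.0×10^6 cells/ml in Krebs-Henseleit buffer were incubated with 25 µM compound, in duplicate. Conditions were 37°C, 95/5 O2/CO2, orbital shaking, 3 h. 7-Ethoxycoumarin and 7-hydroxycoumarin (100 µM) served as positive controls, with a cell-free negative control. Reactions were quenched with ice-cold acetonitrile, then sonicated and centrifuged; supernatants were analysed by LC/MS/MS.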

[2] = Drug metabolism in cynomolgus monkey liver microsomes assessed as DPH-124921 metabolite level at 100 uM after 1 hr in presence of NADPH; format: ADME, Macaca fascicularis
Method in brief: (§2)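 Mouse, rat, dog, monkey and human liver microsomes (1 mg/ml protein) were incubated with 100 µM compound in 100 mM phosphate buffer. Reactions were started with 1 mM NADPH and run 1 h at 37°C in duplicate. Controls lacked protein or NADPH, plus a 7-ethoxycoumarin (100 µM) positive control. Metabolites were identified by LC/MS/MS.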

[3] = Drug metabolism in mouse hepatocytes assessed as BMS-572273 metabolite level at 25 uM after 3 hrs by LC-MS/MS analysis; format: ADME, cell-based, Hepatocyte
Method in brief: (§3)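 Hepatocytes checked for viability by trypan blue exclusion, then diluted in Krebs-Henseleit buffer to 1.0 × 10^6 cells/ml. Incubated in duplicate with 25 µM compound at 37°C for 3 h on an orbital shaker (80 rpm) under 95/5 O2/CO2. Negative control had no cells. Stopped with ice-cold acetonitrile, sonicated, centrifuged; supernatant analysed by LC/MS/MS.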

[4] = Drug metabolism in human cryopreserved hepatocytes assessed as DPH-123554 metabolite level at 25 uM after 3 hrs by LC-MS/MS analysis; format: ADME, cell-based, Hepatocyte; method in brief: as §3
[5] = Drug metabolism in beagle dog hepatocytes assessed as DPH-123554 metabolite level at 25 uM after 3 hrs by LC-MS/MS analysis; format: ADME, cell-based, Canis lupus familiaris, Hepatocyte; method in brief: as §1
Liver microsome [6] = experiment: Drug metabolism in rat liver microsomes assessed as BMS-572273 metabolite level at 100 uM after 1 hr in presence of NADPH; format: ADME
Method in brief: (§4)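 Liver microsomes (1 mg/ml protein) in 100 mM phosphate buffer with 100 µM test compound. Reaction started by adding NADPH (1 mM), then run at 37°C for 1 h in a shaking water bath, in duplicate. Controls lacked microsomal protein or NADPH; 7-ethoxycoumarin (100 µM) was the positive control. Metabolites identified by LC/MS/MS.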

[7] = Drug metabolism in cynomolgus monkey cryopreserved hepatocytes at 25 uM after 3 hrs by LC-MS/MS analysis; format: ADME, cell-based, Macaca fascicularis, Hepatocyte; method in brief: as §1
Hepatocyte = experiment: Detection of compound level in mouse hepatocytes treated with 25 uM of BMS-562086 after 3 hrs by LC-MS/MS analysis; format: ADME, cell-based; method in brief: as §1
Liver microsome [8] = experiment: Drug metabolism in rat liver microsomes at 100 uM after 1 hr in presence of NADPH; format: ADME; method in brief: as §4
Liver microsome [9] = experiment: Drug metabolism in dog liver microsomes assessed as BMS-572273 metabolite level at 100 uM after 1 hr in presence of NADPH; format: ADME, Canis lupus familiaris; method in brief: as §2
[10] = Drug metabolism in beagle dog hepatocytes assessed as DPH-124921 metabolite level at 25 uM after 3 hrs by LC-MS/MS analysis; format: ADME, cell-based, Canis lupus familiaris, Hepatocyte; method in brief: as §1
[11] = Retention time of the compound by HPLC method; format: physicochemical
[12] = Drug metabolism in rat hepatocytes assessed as DPH-123554 metabolite level at 25 uM after 3 hrs by LC-MS/MS analysis; format: ADME, cell-based, Hepatocyte; method in brief: as §3
[13] = Drug metabolism in beagle dog hepatocytes assessed as BMS-572273 metabolite level at 25 uM after 3 hrs by LC-MS/MS analysis; format: ADME, cell-based, Canis lupus familiaris, Hepatocyte; method in brief: as §1
Liver microsome [14] = experiment: Drug metabolism in human liver microsomes assessed as DPH-124921 metabolite level at 100 uM after 1 hr in presence of NADPH; format: ADME; method in brief: as §4
[15] = Drug metabolism in human cryopreserved hepatocytes assessed as BMS-572273 metabolite level at 25 uM after 3 hrs by LC-MS/MS analysis; format: ADME, cell-based, Hepatocyte; method in brief: as §3
[16] = Drug metabolism in rat hepatocytes assessed as BMS-572273 metabolite level at 25 uM after 3 hrs by LC-MS/MS analysis; format: ADME, cell-based, Hepatocyte; method in brief: as §3
[17] = Drug metabolism in bile duct-cannulated Sprague-Dawley rat bile assessed as BMS-572273 metabolite level at 30 mg/kg, po after 12 hrs by LC-MS/MS analysis; format: ADME, organism-based; design: dose 30 mg/kg, route oral; details: in vivo
Method in brief: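 Male bile-duct-cannulated Sprague-Dawley rats (n=3), fasted overnight, received 30 mg/kg by gavage in 0.5% methylcellulose. Urine and bile were collected 0-12 h and pooled by equal percentage weight across animals, then centrifuged. Supernatants were profiled by LC/MS/MS. Bile was also treated with β-glucuronidase in pH 4.8 acetate buffer, 37°C, 16 h.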

[18] = Terminal half life in Sprague-Dawley rat at 5 mg/kg, po; format: ADME, organism-based; design: dose 5 mg/kg, route oral; details: in vivo, read-out: beta t1/2 (converted)
Method in brief: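 Male Sprague-Dawley rats (n=3 per route, 0.34–0.35 kg) with jugular cannulas, fasted about 18 h before and 4 h after dosing. IV dose of 1 mg/kg in 20% ethanol/saline; oral dose of 5 mg/kg by gavage in 0.5% methylcellulose. Plasma sampled 0–96 h and assayed by LC/MS/MS (LLOQ 1.00 ng/ml). Noncompartmental analysis.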

[19] = Oral bioavailability in beagle dog at 5 mg/kg; format: ADME, organism-based, Canis lupus familiaris; details: in vivo
Method in brief: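 Male beagle dogs (n=3), one-way IV/PO crossover with a one-week washout, fasted about 15 h before and 4 h after dosing. IV dose of 1 mg/kg as a saphenous bolus in N,N-dimethylacetamide:propylene glycol:water (1:7:2); PO dose of 5 mg/kg by gavage in 0.5% methylcellulose. Plasma sampled 0–96 h and assayed by LC/MS/MS (LLOQ 1.00 ng/ml). Noncompartmental analysis; CL = dose/AUC(INF) after IV; F from dose-normalized AUC ratio.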

[20] = Protein binding in dog serum after 3 hrs by equilibrium dialysis; format: ADME, cell-free, Canis lupus familiaris; details: read-out: PB (converted)
Method in brief: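 Equilibrium dialysis of serum spiked to final 12.8, 25.6 and 38.5 µM against 134 mM phosphate buffer, pH 7.4, through a 10,000 Da cutoff membrane. Cells rotated at 20 rpm, 37°C, 3 h. Percent unbound taken as buffer concentration divided by serum concentration.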

[21] = Drug metabolism in mouse hepatocytes assessed as at 25 uM after 3 hrs by HPLC analysis
[22] = Drug metabolism in mouse hepatocytes assessed as 7-hydroxycoumarin formation at 25 uM after 3 hrs by HPLC analysis; format: ADME, cell-based, Hepatocyte
[23] = AUC (infinity) in chimpanzee at 1 mg/kg, po; format: ADME, organism-based, Pan troglodytes; design: dose 1 mg/kg, route oral, time infinity; details: plasma
Method in brief: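 Two fasted male chimpanzees (58, 72 kg) received 1 mg/kg orally as a suspension in 0.5% methylcellulose/orange drink with 1% Tween 80 (1:1). Blood was sampled 0-96 h post-dose. Plasma was assayed by validated LC/MS/MS (LLOQ 1.00 ng/ml). Noncompartmental analysis gave AUC(INF) by the mixed log-linear trapezoidal method, with Cmax observed directly; values are mean (min, max).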

| Drug metabolism [1] | Drug metabolism [2] | Drug metabolism [3] | Drug metabolism [4] | Drug metabolism [5] | Drug metabolism (Liver microsome [6]) | Drug metabolism [7] | Drug metabolism (Hepatocyte) | Drug metabolism (Liver microsome [8]) | Drug metabolism (Liver microsome [9]) | Drug metabolism [10] | Retention_time [11] [min] | Drug metabolism [12] | Drug metabolism [13] | Drug metabolism (Liver microsome [14]) | Drug metabolism [15] | Drug metabolism [16] | Compound | other results |
| --- | --- | --- | --- | --- | --- | --- | --- | --- | --- | --- | --- | --- | --- | --- | --- | --- | --- | --- |
| metabolite_detected | metabolite_detected | metabolite_detected | metabolite_detected | metabolite_detected | metabolite_detected | metabolite_detected | metabolite_detected | metabolite_detected | metabolite_detected | metabolite_detected | 28.5 | metabolite_detected | metabolite_detected | metabolite_detected | metabolite_detected | metabolite_detected | COc1ccc(-c2c(C)nn3c(N)nc(C)nc23)c(C)n1 | – |
| metabolite_detected | metabolite_detected | metabolite_detected | metabolite_detected | metabolite_detected | metabolite_detected | metabolite_detected | metabolite_detected | metabolite_detected | metabolite_detected | metabolite_detected | 25.6 | metabolite_detected | metabolite_detected | metabolite_detected | metabolite_detected | metabolite_detected | COc1ccc(-c2c(C)nn3c(O)nc(C)nc23)c(C)n1 | Drug metabolism [17]: metabolite_detected |
| metabolite_detected | metabolite_detected | metabolite_detected | metabolite_detected | metabolite_detected | metabolite_detected | metabolite_detected | metabolite_detected | metabolite_detected | metabolite_detected | metabolite_detected | 32.1 | metabolite_detected | metabolite_detected | metabolite_detected | metabolite_detected | metabolite_detected | CC[C@@H](C)Nc1nc(C)nc2c(-c3ccc(O)nc3C)c(C)nn12 | – |
| metabolite_detected | metabolite_detected | metabolite_detected | metabolite_detected | metabolite_detected | metabolite_detected | metabolite_detected | metabolite_detected | metabolite_detected | metabolite_detected | metabolite_detected | 52.2 | metabolite_detected | metabolite_detected | metabolite_detected | metabolite_detected | metabolite_detected | CC[C@@H](C)Nc1nc(C)nc2c(-c3ccc(OC)nc3C)c(C)nn12 [PEXACERFONT] | half-life [18]: 13.8 h; bioavailability [19]: 58.8%; fraction unbound at 3 h [20]: 0.048; Drug metabolism [21]: metabolite_detected; Drug metabolism [22]: metabolite_detected; AUC(0-inf) [23]: 13.9 µM·h |
